Measurements of several laboratories.
Lines come from different studies, so protocols differ.
lecA: PA-I galactophilic lectin (lecA, Pseudomonas aeruginosa, UniProt Q05097)
Oprd1: Delta-type opioid receptor (Oprd1, Mus musculus, UniProt P32300)
CHRM2: Muscarinic acetylcholine receptor M2 (CHRM2, Homo sapiens, UniProt P08172)

Structure (SMILES)	target	assay	setting	endpoint	result
CC(C)C[C@H](NC(=O)CNC(=O)[C@H](C)NC(=O)c1ccc(S[C@@H]2O[C@H](CO)[C@H](O)[C@H](O)[C@H]2O)cc1)C(=O)N[C@@H](C)C(=O)NC[C@@H]1CCN(c2cc3c(cc2F)c(=O)c(C(=O)O)cn3C2CC2)C1	lecA	ligand displacement, FP	–	Ki	11.2 µM
Cc1cc(O)cc(C)c1C[C@H](N)C(=O)N[C@H](C)C(=O)N[C@@H](Cc1ccccc1)C(=O)N[C@@H](CCCN)C(N)=O	Oprd1	ligand displacement, radioligand	cell membranes	Ki	0.06 µM
CC(C)C[C@H](NC(=O)[C@H](Cc1ccccc1)NC(=O)[C@H](Cc1ccc(O)cc1)NC(=O)CNC(=O)[C@H](CCCCN)NC(=O)[C@H](CO)NC(=O)[C@H](CCC(N)=O)NC(=O)CNC(=O)[C@@H](NC(=O)[C@H](CO)NC(=O)[C@@H]1CCCN1C(=O)[C@H](CO)NC(=O)[C@H](CCC(N)=O)NC(=O)[C@H](Cc1ccc(O)cc1)NC(=O)[C@H](CCC(=O)O)NC(=O)[C@H](C)NC(=O)[C@H](CCCCN)NC(=O)[C@@H](N)Cc1ccccc1)C(C)C)C(=O)N[C@@H](Cc1ccccc1)C(=O)N[C@@H](CCCNC(=N)N)C(=O)N1CCC[C@H]1C(=O)N[C@@H](CCCNC(=N)N)C(=O)N[C@@H](CC(N)=O)C(N)=O	Neuromedin-U receptor 1 (Mus musculus, UniProt O55040)	inositol phosphate, agonist	–	EC50	0.000166 µM
CC[C@H](C)[C@H](NC(=O)[C@H](Cc1ccccc1)NC(=O)[C@H](CC(=O)O)NC(=O)[C@H](CCCNC(=N)N)NC(=O)[C@@H](NC(=O)[C@H](C)NC(=O)[C@H](CC(C)C)NC(=O)[C@H](CC(N)=O)NC(=O)[C@H](CC(=O)O)NC(=O)[C@H](CC(C)C)NC(=O)[C@@H](NC(=O)[C@@H](NC(=O)[C@H](CO)NC(=O)[C@H](CCSC)NC(=O)[C@H](CCC(=O)O)NC(=O)[C@H](CC(=O)O)NC(=O)[C@H](CO)NC(=O)[C@H](Cc1ccccc1)NC(=O)[C@H](CO)NC(=O)CNC(=O)[C@H](CC(=O)O)NC(=O)[C@H](C)NC(=O)[C@@H](N)Cc1c[nH]cn1)[C@@H](C)O)[C@@H](C)CC)[C@@H](C)O)C(=O)N[C@@H](CC(N)=O)C(=O)N[C@@H](Cc1c[nH]c2ccccc12)C(=O)N[C@@H](CC(C)C)C(=O)N[C@H](C(=O)N[C@@H](CCC(N)=O)C(=O)N[C@H](C(=O)N[C@@H](CCCCN)C(=O)N[C@H](C(=O)N[C@H](C(=O)N[C@@H](CC(=O)O)C(=O)O)[C@@H](C)O)[C@@H](C)CC)[C@@H](C)O)[C@@H](C)CC	Gastric inhibitory polypeptide receptor (Mus musculus, UniProt Q0P543)	reporter gene, agonist, luciferase	–	EC50	> 1 µM
CC(=O)NC[C@H](NC(=O)[C@H](CCCNC(=N)N)NC(=O)[C@H](CCCNC(=N)N)NC(=O)[C@H](CC(C)C)NC(=O)[C@H](Cc1ccccc1)NC(=O)CNC(=O)CNC(=O)[C@H](Cc1ccc(O)cc1)NCc1ccccc1)C(=O)N[C@@H](CCCNC(=N)N)C(=O)N1CCC[C@H]1C(=O)N[C@@H](CCCCN)C(N)=O	Oprd1	ligand displacement, radioligand	cell membranes	Ki	2.29 µM
N[C@H](CO)Cc1ccccc1	Phenylalanine-4-hydroxylase (Pah, Rattus norvegicus, UniProt P04176)	binding, fluorescence	pH 7.5	Kd	10600 µM
CC(C)[C@H](NC(=O)[C@H](CCCCN)NC(=O)[C@@H](NC(=O)[C@@H]1CCCN1C(=O)[C@H](CCCNC(=N)N)NC(=O)CNC(=O)[C@@H](NC(=O)[C@@H](NC(=O)CNC(=O)[C@H](CO)NC(=O)CNC(=O)CCCC[C@@H]1SC[C@@H]2NC(=O)N[C@@H]21)[C@@H](C)O)[C@@H](C)O)[C@@H](C)O)C(=O)N[C@@H](Cc1ccccc1)C(=O)N[C@H](C(=O)N1CCC[C@H]1C(=O)N1CCC[C@H]1C(=O)N[C@@H](Cc1ccccc1)C(=O)N[C@@H](CCCCN)C(=O)N[C@H](C(=O)N[C@@H](CCCCN)C(=O)N[C@@H](CO)C(=O)N[C@@H](Cc1c[nH]cn1)C(=O)N[C@@H](Cc1ccccc1)C(=O)N[C@@H](Cc1c[nH]cn1)C(N)=O)[C@@H](C)O)C(C)C	DMC1 (Homo sapiens, UniProt Q14565)	binding, BLI	–	Kd	0.0013 µM
CC(C)C[C@H](NC(=O)CNC(=O)[C@H](C)NC(=O)c1ccc(S[C@@H]2O[C@H](CO)[C@H](O)[C@H](O)[C@H]2O)cc1)C(=O)N[C@@H](C)C(=O)N1CCN(c2cc3c(cc2F)c(=O)c(C(=O)O)cn3C2CC2)CC1	lecA	ligand displacement, FP	–	Ki	12.9 µM
Cc1nccc2c1[nH]c1ccccc12	Amine oxidase [flavin-containing] A (Maoa, Rattus norvegicus, UniProt P21396)	enzyme activity, inhibitor	–	Ki	0.75 µM
CC(C)[C@@H](Nc1nc(Cl)nc2c1ncn2[C@H]1[C@H](O)[C@H](O)[C@]2(CN)C[C@H]12)C1CC1	CHRM2	ligand displacement, radioligand	–	Ki	> 6.6 µM
COc1cc(C(=O)N2CC[C@@H](O)[C@@H](N)C2)cc2nc(-c3cc4ccccc4n3CC3CC3)n(C)c12	CHRM2	calcium signal, agonist	–	EC50	> 15.8 µM
